The source made the active and inactive calls. The rule behind the calls is not given here.
Tests used:
Pseudomonas aeruginosa [1] = assay: Antibacterial activity against non-beta-lactamase producing Pseudomonas aeruginosa ATCC 27853 at 10 ug/disc after overnight incubation by disc diffusion assay; type: functional, organism-based
How it was run: (§1)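 Isolates were held at −80 °C. Five colonies were suspended in Mueller-Hinton broth to a 0.5 McFarland density and swabbed onto MH agar. Discs carried 10 μg compound, applied in methanol and dried at room temperature. Plates were incubated overnight at 37 °C, and the zone of inhibition was measured in mm from the disc edge. Controls were methanol-only and penicillin discs. Run blinded, in triplicate.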

[2] = test system: Mycobacterium tuberculosis; assay: Antimycobacterial activity against wild type Mycobacterium tuberculosis H37Rv by Alamar blue assay; type: functional
Moraxella catarrhalis [3] = assay: Antibacterial activity against beta-lactamase producing Moraxella catarrhalis isolate 3 after 48 hrs incubation by microdilution broth method; type: functional; settings: isolate 3, 48 h
How it was run: (§2)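 Broth microdilution followed CLSI guidelines. Compound was dissolved in 95% ethanol, diluted at least 10-fold into Mueller-Hinton broth, then serially two-fold diluted from 500 to 15.6 μg/mL. Actively growing culture was added at 5 × 10^5 cells/mL. Plates ran 48 h at 37 °C, scored for visible growth at 24 and 48 h. MIC was the lowest concentration without growth. For MBC, 10 μL from each clear well was plated on MH agar. Controls were ethanol and penicillin. Triplicate.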

Moraxella catarrhalis [4] = assay: Antibacterial activity against beta-lactamase producing Moraxella catarrhalis isolate 1 after 48 hrs incubation by microdilution broth method; type: functional; settings: isolate 1, 48 h; how it was run: as §2
Escherichia coli [5] = assay: Antibacterial activity against non-beta-lactamase producing Escherichia coli ATCC 25922 at 10 ug/disc after overnight incubation by disc diffusion assay; type: functional, organism-based; how it was run: as §1
Enterococcus faecalis [6] = assay: Antibacterial activity against non-beta-lactamase producing Enterococcus faecalis ATCC 29212 after 48 hrs by microdilution broth method; type: functional, organism-based; how it was run: as §2
Staphylococcus aureus [7] = assay: Antibacterial activity against non-beta-lactamase producing Staphylococcus aureus ATCC 25923 at 10 ug/disc after overnight incubation by disc diffusion assay; type: functional, organism-based; how it was run: as §1
Moraxella catarrhalis [8] = assay: Antibacterial activity against beta-lactamase producing Moraxella catarrhalis isolate 6 after 48 hrs incubation by microdilution broth method; type: functional; settings: isolate 6, 48 h; how it was run: as §2
Staphylococcus aureus [9] = assay: Antibacterial activity against non-beta-lactamase producing Staphylococcus aureus ATCC 25923 after 48 hrs by microdilution broth method; type: functional, organism-based; how it was run: as §2
Escherichia coli [10] = assay: Antibacterial activity against non-beta-lactamase producing Escherichia coli ATCC 25922 after 48 hrs by microdilution broth method; type: functional, organism-based; how it was run: as §2
Enterococcus faecalis [11] = assay: Antibacterial activity against non-beta-lactamase producing Enterococcus faecalis ATCC 29212 at 10 ug/disc after overnight incubation by disc diffusion assay; type: functional, organism-based; how it was run: as §1
Moraxella catarrhalis [12] = assay: Antibacterial activity against beta-lactamase producing Moraxella catarrhalis isolate 4 after 48 hrs incubation by microdilution broth method; type: functional; settings: isolate 4, 48 h; how it was run: as §2
Moraxella catarrhalis [13] = assay: Antibacterial activity against beta-lactamase producing Moraxella catarrhalis isolate 2 after 48 hrs incubation by microdilution broth method; type: functional; settings: isolate 2, 48 h; how it was run: as §2
Moraxella catarrhalis [14] = assay: Antibacterial activity against beta-lactamase producing Moraxella catarrhalis isolate 5 after 48 hrs incubation by microdilution broth method; type: functional; settings: isolate 5, 48 h; how it was run: as §2
Pseudomonas aeruginosa [15] = assay: Antibacterial activity against non-beta-lactamase producing Pseudomonas aeruginosa ATCC 27853 after 48 hrs by microdilution broth method; type: functional, organism-based; how it was run: as §2
Moraxella catarrhalis [16] = assay: Antibacterial activity against beta-lactamase producing Moraxella catarrhalis isolate 3 at 10 ug/disc after overnight incubation by disc diffusion assay in presence of 1 mol equiv of glutathione; type: functional; settings: for zone of inhibition at 10 µg/disc: read-out: IZ
Moraxella catarrhalis [17] = assay: Antibacterial activity against beta-lactamase producing Moraxella catarrhalis isolate 4 at 10 ug/disc after overnight incubation by disc diffusion assay in presence of 1 mol equiv of glutathione; type: functional; settings: for zone of inhibition at 10 µg/disc: read-out: IZ
Moraxella catarrhalis [18] = assay: Antibacterial activity against beta-lactamase producing Moraxella catarrhalis isolate 2 at 10 ug/disc after overnight incubation by disc diffusion assay in presence of 1 mol equiv of glutathione; type: functional; settings: for zone of inhibition at 10 µg/disc: read-out: IZ
Moraxella catarrhalis [19] = assay: Antibacterial activity against beta-lactamase producing Moraxella catarrhalis isolate 4 at 10 ug/disc after overnight incubation by disc diffusion assay; type: functional; settings: for zone of inhibition at 10 µg/disc: read-out: IZ; how it was run: as §1
Moraxella catarrhalis [20] = assay: Antibacterial activity against beta-lactamase producing Moraxella catarrhalis isolate 5 at 10 ug/disc after overnight incubation by disc diffusion assay in presence of 1 mol equiv of glutathione; type: functional; settings: for zone of inhibition at 10 µg/disc: read-out: IZ
Moraxella catarrhalis [21] = assay: Antibacterial activity against beta-lactamase producing Moraxella catarrhalis isolate 3 at 10 ug/disc after overnight incubation by disc diffusion assay; type: functional; settings: for zone of inhibition at 10 µg/disc: read-out: IZ; how it was run: as §1
Moraxella catarrhalis [22] = assay: Antibacterial activity against beta-lactamase producing Moraxella catarrhalis isolate 6 at 10 ug/disc after overnight incubation by disc diffusion assay; type: functional; settings: for zone of inhibition at 10 µg/disc: read-out: IZ; how it was run: as §1
Moraxella catarrhalis [23] = assay: Antibacterial activity against beta-lactamase producing Moraxella catarrhalis isolate 5 at 10 ug/disc after overnight incubation by disc diffusion assay; type: functional; settings: for zone of inhibition at 10 µg/disc: read-out: IZ; how it was run: as §1
Moraxella catarrhalis [24] = assay: Antibacterial activity against beta-lactamase producing Moraxella catarrhalis isolate 2 at 10 ug/disc after overnight incubation by disc diffusion assay; type: functional; settings: for zone of inhibition at 10 µg/disc: read-out: IZ; how it was run: as §1
Moraxella catarrhalis [25] = assay: Antibacterial activity against beta-lactamase producing Moraxella catarrhalis isolate 1 at 10 ug/disc after overnight incubation by disc diffusion assay in presence of 1 mol equiv of glutathione; type: functional
Moraxella catarrhalis [26] = assay: Antibacterial activity against beta-lactamase producing Moraxella catarrhalis isolate 1 at 10 ug/disc after overnight incubation by disc diffusion assay; type: functional; settings: for zone of inhibition at 10 µg/disc: read-out: IZ; how it was run: as §1
Moraxella catarrhalis [27] = assay: Antibacterial activity against beta-lactamase producing Moraxella catarrhalis isolate 6 at 10 ug/disc after overnight incubation by disc diffusion assay in presence of 1 mol equiv of glutathione; type: functional; settings: for zone of inhibition at 10 µg/disc: read-out: IZ
Moraxella catarrhalis [28] = assay: Antibacterial activity against beta-lactamase producing Moraxella catarrhalis isolate 5 at 500 ug/ml after overnight incubation by disc diffusion assay; type: functional, organism-based
Moraxella catarrhalis [29] = assay: Antibacterial activity against beta-lactamase producing Moraxella catarrhalis isolate 4 at 500 ug/ml after overnight incubation by disc diffusion assay; type: functional, organism-based
Moraxella catarrhalis [30] = assay: Antibacterial activity against beta-lactamase producing Moraxella catarrhalis isolate 3 at 500 ug/ml after overnight incubation by disc diffusion assay; type: functional, organism-based
Moraxella catarrhalis [31] = assay: Antibacterial activity against beta-lactamase producing Moraxella catarrhalis isolate 2 at 500 ug/ml after overnight incubation by disc diffusion assay; type: functional, organism-based
Moraxella catarrhalis [32] = assay: Antibacterial activity against beta-lactamase producing Moraxella catarrhalis isolate 6 at 500 ug/ml after overnight incubation by disc diffusion assay; type: functional, organism-based
[33] = test system: Mycobacterium tuberculosis; assay: Antimycobacterial activity against wild type Mycobacterium tuberculosis H37Rv at 200 ug/ml by Alamar blue assay; type: functional, organism-based

| Compound | Activity (Pseudomonas aeruginosa [1]) | Activity (Escherichia coli [5]) | Activity (Enterococcus faecalis [6]) | Activity (Staphylococcus aureus [7]) | Activity (Staphylococcus aureus [9]) | Activity (Escherichia coli [10]) | Activity (Enterococcus faecalis [11]) | Activity (Pseudomonas aeruginosa [15]) | zone of inhibition at 10 µg/disc (Moraxella catarrhalis [17]) [mm] | zone of inhibition at 10 µg/disc (Moraxella catarrhalis [19]) [mm] | zone of inhibition at 10 µg/disc (Moraxella catarrhalis [23]) [mm] | inhibition zone (IZ) (Moraxella catarrhalis [25]) | inhibition zone (IZ) (Moraxella catarrhalis [26]) | antibacterial activity (active/not active) (Moraxella catarrhalis [28]) | antibacterial activity (active/not active) (Moraxella catarrhalis [29]) | antibacterial activity (active/not active) (Moraxella catarrhalis [30]) | antibacterial activity (active/not active) (Moraxella catarrhalis [31]) | antibacterial activity (active/not active) (Moraxella catarrhalis [32]) | inhibition zone (IZ) (Moraxella catarrhalis [21]) | inhibition zone (IZ) (Moraxella catarrhalis [24]) | other results |
| --- | --- | --- | --- | --- | --- | --- | --- | --- | --- | --- | --- | --- | --- | --- | --- | --- | --- | --- | --- | --- | --- |
| O=C1CC(Sc2ccc(O)cc2)N1 (racemic) | inactive | inactive | inactive | inactive | inactive | inactive | inactive | inactive | – | – | – | – | – | – | – | – | – | – | – | – | MBC [2]: > 200 µg/mL; MBC (Moraxella catarrhalis [3]): < 15.6 µg/mL; MBC (Moraxella catarrhalis [4]): > 500 µg/mL; MBC (Moraxella catarrhalis [8]): < 15.6 µg/mL; MBC (Moraxella catarrhalis [12]): < 15.6 µg/mL; MBC (Moraxella catarrhalis [13]): < 15.6 µg/mL; MBC (Moraxella catarrhalis [14]): < 15.6 µg/mL |
| CC(=O)SC1CC(=O)N1S(=O)(=O)O (racemic) | inactive | inactive | inactive | inactive | inactive | inactive | inactive | inactive | 14 | 12 | 17 | inactive | inactive | – | – | – | – | – | – | – | zone of inhibition at 10 µg/disc (Moraxella catarrhalis [16]): 12 mm; zone of inhibition at 10 µg/disc (Moraxella catarrhalis [18]): 11 mm; zone of inhibition at 10 µg/disc (Moraxella catarrhalis [20]): 18 mm; zone of inhibition at 10 µg/disc (Moraxella catarrhalis [21]): 17 mm; zone of inhibition at 10 µg/disc (Moraxella catarrhalis [22]): 11 mm; zone of inhibition at 10 µg/disc (Moraxella catarrhalis [24]): 12 mm; zone of inhibition at 10 µg/disc (Moraxella catarrhalis [27]): 12 mm |
| CCOC(=O)CN1C(=O)C(OC)C1C(CC)(CC)SSC(C=O)(CC)CC (racemic) | inactive | inactive | inactive | inactive | inactive | inactive | inactive | inactive | – | – | 3 | – | – | Active | Active | Active | Active | Active | inactive | inactive | inhibition zone (IZ) (Moraxella catarrhalis [19]): inactive; zone of inhibition at 10 µg/disc (Moraxella catarrhalis [26]): 20 mm; antimycobacterial activity (active/not active) [33]: Active |
| CC(=O)SC1CC(=O)N1 (racemic) | inactive | inactive | inactive | inactive | inactive | inactive | inactive | inactive | 22 | 26 | 28 | – | – | – | – | – | – | – | – | – | zone of inhibition at 10 µg/disc (Moraxella catarrhalis [16]): 19 mm; zone of inhibition at 10 µg/disc (Moraxella catarrhalis [18]): 19 mm; zone of inhibition at 10 µg/disc (Moraxella catarrhalis [20]): 24 mm; zone of inhibition at 10 µg/disc (Moraxella catarrhalis [21]): 24 mm; zone of inhibition at 10 µg/disc (Moraxella catarrhalis [22]): 20 mm; zone of inhibition at 10 µg/disc (Moraxella catarrhalis [24]): 20 mm; zone of inhibition at 10 µg/disc (Moraxella catarrhalis [25]; read-out: IZ): 16 mm; zone of inhibition at 10 µg/disc (Moraxella catarrhalis [26]): 19 mm; zone of inhibition at 10 µg/disc (Moraxella catarrhalis [27]): 19 mm |
| CCC(CC)(CO)SC1CC(=O)N1 (configuration not stated) | inactive | inactive | inactive | inactive | inactive | inactive | inactive | inactive | – | – | – | inactive | – | – | – | – | – | – | – | – | inhibition zone (IZ) (Moraxella catarrhalis [16]): inactive; inhibition zone (IZ) (Moraxella catarrhalis [17]): inactive; inhibition zone (IZ) (Moraxella catarrhalis [18]): inactive; inhibition zone (IZ) (Moraxella catarrhalis [20]): inactive |
| O=C1CC(Sc2ccccc2)N1 (racemic) | inactive | inactive | inactive | inactive | inactive | inactive | inactive | inactive | – | – | – | – | inactive | inactive | inactive | inactive | inactive | inactive | inactive | inactive | inhibition zone (IZ) (Moraxella catarrhalis [19]): inactive; inhibition zone (IZ) (Moraxella catarrhalis [23]): inactive; antimycobacterial activity (active/not active) [33]: inactive |
| Nc1ccc(SC2CC(=O)N2S(=O)(=O)O)cc1 (racemic) | inactive | inactive | inactive | inactive | inactive | inactive | inactive | inactive | 8 | 8 | – | inactive | inactive | Active | Active | Active | Active | Active | inactive | inactive | inhibition zone (IZ) (Moraxella catarrhalis [16]): inactive; inhibition zone (IZ) (Moraxella catarrhalis [18]): inactive; inhibition zone (IZ) (Moraxella catarrhalis [20]): inactive; inhibition zone (IZ) (Moraxella catarrhalis [22]): inactive; inhibition zone (IZ) (Moraxella catarrhalis [23]): inactive; antimycobacterial activity (active/not active) [33]: Active; inhibition zone (IZ) (Moraxella catarrhalis [27]): inactive |

Source: ChEMBL document CHEMBL1914320, “C4-alkylthiols with activity against Moraxella catarrhalis and Mycobacterium tuberculosis” (Bioorg Med Chem, 2011)
